We go through 96 compounds from ChEMBL document CHEMBL4513216, “Probing the Open Global Health Chemical Diversity Library for Multistage-Active Starting Points for Next-Generation Antimalarials” (ACS Infect Dis, 2020).

The data set in a line: Toxicity liver stage against HepG2, at 10uM. Type of data set: cell-based. On the set-up: test concentration 10 uM, cell line HepG2-A16-CD81EGFP. Conditions: human, HepG2-A16-CD81EGFP cells; read-out: INHIBITION
The method in brief:
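Uninfected HepG2-A16-CD81EGFP cells, 3 × 10^3 per well, 1536-well, plated on prespotted compound at 10 μM final, parasite-free screening media added to match infected plates; puromycin 10 μM positive, DMSO 0.5% negative; run in parallel with 48 h PbLuc assay at 37 °C, 5% CO2; viability by CellTiter-Glo luminescence, normalized to controls.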
With `CC(=O)N(Cc1noc(C)n1)C1CCN(Cc2cc(C)on2)C1` (stereo unspecified), the cytotoxicity at 10 µM was found to be 4.38%.

Take `CN(C)c1ccc(NC(=O)CN2CCS(=O)(=O)CC2)cn1`: the cytotoxicity at 10 µM was 6.56%.

For the compound `Cc1ccsc1C(=O)N1CC(C(=O)N2CCCC2)C2(CCOCC2)C1` (stereo unspecified), the cytotoxicity at 10 µM came out at 3.68%.

For the compound `CCc1cccc(N2CCC(NC(=O)C3CCCO3)CC2)c1` (stereo unspecified), the cytotoxicity at 10 µM was -14.3%.

On to `CC(=O)N1CCC(N2CCN3C(=O)N(Cc4ccccn4)C[C@H]3C2)CC1`, for which the cytotoxicity at 10 µM was determined as 2.26%.

On to `O=C(NC1CC1)[C@@]12CCO[C@@H]1CCN(Cc1ccc3c(c1)OCO3)C2`, for which the cytotoxicity at 10 µM is -2.87%.

As for `CC(=O)Nc1ccc(-n2ccc3nc(N4CCCC4)ncc3c2=O)cc1`, the cytotoxicity at 10 µM amounted to 2.24%.

Turning to `CC(NC(=O)N1CCCN(C)CC1)c1ccc2c(c1)OCCO2` (stereo unspecified), the cytotoxicity at 10 µM is -6.36%.

`COCCN1CCN(C(=O)NC2CC2)Cc2ccc(C)nc21`: the cytotoxicity at 10 µM was 3.51%.

Turning to `CSc1ccc(CN(C(=O)c2cc[nH]n2)C2CC2)cc1`, the cytotoxicity at 10 µM is -44.4%.

With `Cc1nc(COc2nc(C(C)C)no2)cs1`, the cytotoxicity at 10 µM was determined as 11.5%.

Take `Cc1cccc2c1ccn2CC(=O)O`: the cytotoxicity at 10 µM was found to be 9.49%.

For `Cc1ccc2[nH]c(CN(C)c3cc(CCN)nc(C)n3)nc2c1`, the cytotoxicity at 10 µM was determined as 0%.

Consider `Cn1cc(C(=O)N2CCN(Cc3cscn3)CC2)ccc1=O`, for which the cytotoxicity at 10 µM was -4.79%.

Take `Cc1cc(C(=O)N2CCC3(CC2)CN(CCN(C)C)C(=O)O3)nc(C)n1`: the cytotoxicity at 10 µM is 2.92%.

Turning to `CSc1ccc(C(=O)N2C[C@@H]3CC[C@H]2CN(Cc2cccnc2)C3)cc1`, the cytotoxicity at 10 µM was -7.38%.

Turning to `COC(=O)c1ccc(CN2CCN(Cc3nc(C)no3)CC2)s1`, the cytotoxicity at 10 µM was 4.07%.

Take `Cc1cc(NC(=O)NCCO)nn1-c1ccc(Cl)cc1Cl`: the cytotoxicity at 10 µM was -136%.

Consider `COCc1nnn2c1CN(C(=O)c1c[nH]cn1)CCC2`, for which the cytotoxicity at 10 µM stood at 2.02%.

Consider `N#Cc1ncn(CC(=O)N2CCCC2c2cccs2)n1` (stereo unspecified), for which the cytotoxicity at 10 µM was -21.7%.

On to `CSc1ncc(CNC(C)c2cnn(-c3ccccc3)c2C)cn1` (stereo unspecified), for which the cytotoxicity at 10 µM is -3.63%.

On to `O=C(c1cccc(O)c1)N1CCN(Cc2nnc(C3CCC3)o2)CC1`, for which the cytotoxicity at 10 µM is -8.52%.

Regarding `O=C(NCC1CC1)[C@H]1C[C@@H]2[C@@H](C1)OCCN2Cc1cccnc1`, the cytotoxicity at 10 µM amounted to 4.09%.

Turning to `CCCn1nc2c(cc1=O)CN(Cc1nnc(C3CC3)o1)CC2`, the cytotoxicity at 10 µM was 2.11%.

Turning to `Cc1ccc(-c2nnc(CN3CCc4nn(C)c(=O)cc4C3)o2)cc1`, the cytotoxicity at 10 µM was -23.4%.

With `Cc1cccc(Cl)c1NC(=O)Cn1cc(C(=O)O)ccc1=O`, the cytotoxicity at 10 µM is -1.35%.

On to `O=C1NCc2ccccc2CC12CCN(Cc1ccncc1Cl)C2` (stereo unspecified), for which the cytotoxicity at 10 µM was 8.27%.

On to `COc1ccc([C@@H]2CN(C(=O)c3cscn3)C[C@H]2C(=O)O)cc1`, for which the cytotoxicity at 10 µM is -18.2%.

As to `CC(=O)c1cccc(S(=O)(=O)N2CCC(c3noc(C)n3)CC2)c1`, the cytotoxicity at 10 µM stood at 7.85%.

On to `CCN(CC)C(=O)Cn1ccc2cc(NC(=O)C3CCCO3)ccc21` (stereo unspecified), for which the cytotoxicity at 10 µM was 1.35%.

With `COc1ccc2[nH]cc(C(=O)N3CC[C@H](CO)[C@@H](O)C3)c(=O)c2c1`, the cytotoxicity at 10 µM was determined as 1.26%.

With `O=C1CCC(C(=O)N2CCOC(Cc3cccc4ccccc34)C2)=NN1` (stereo unspecified), the cytotoxicity at 10 µM is -3.86%.

As for `Cc1nc(N2CCN(C(=O)c3ccccc3)CC2)c2cnn(C)c2n1`, the cytotoxicity at 10 µM is -11.5%.

As for `O=C(CSc1ccc(Br)cc1)NS(=O)(=O)c1ccc2c(c1)OCCO2`, the cytotoxicity at 10 µM was -5.51%.

Regarding `COc1cc(C)ccc1C(=O)N1C[C@@H](CN(C)CCO)[C@@H](CO)C1`, the cytotoxicity at 10 µM was 1%.

For `COC(=O)CN1CCN(c2cccc(C)c2)CC1`, the cytotoxicity at 10 µM was 3.54%.

In the case of `CN(C)C(=O)N1C[C@@H](C(=O)NCc2ccco2)C[C@H]2OCC[C@H]21`, the cytotoxicity at 10 µM turned out to be 2.57%.

Turning to `c1ccc(Oc2ccc(OC34CCCN(CC3)C4)cc2)cc1` (stereo unspecified), the cytotoxicity at 10 µM was 0.741%.

As for `O=C(c1ccco1)N1CCCC2(CN(Cc3ccsc3)CCO2)C1` (stereo unspecified), the cytotoxicity at 10 µM was -2.37%.

On to `Cc1cnn(CC2CCCN2Cc2nc3ccccc3c(=O)[nH]2)c1` (stereo unspecified), for which the cytotoxicity at 10 µM is -4.82%.

Take `CCC(C)(CNC(=O)Nc1nncs1)N1CCOCC1` (stereo unspecified): the cytotoxicity at 10 µM is -7.98%.

On to `CNCC(=O)N1CCCC(c2ccnc(Nc3cnccn3)n2)C1` (stereo unspecified), for which the cytotoxicity at 10 µM was -11.6%.

As for `Cc1ccc(-c2nc(CNCC3CN(C)CCO3)co2)c(C)c1` (stereo unspecified), the cytotoxicity at 10 µM is -16.4%.

For `Clc1ccc(C2(NCc3noc(C4CC4)n3)CCC2)cc1`, the cytotoxicity at 10 µM is 5.04%.

As for `CC(=O)c1cccc(NC(=O)Cn2cc(I)cn2)c1`, the cytotoxicity at 10 µM was -1.87%.

Turning to `CCCc1ccc(C(C)Nc2ncnc3c2CCNC3)cc1` (stereo unspecified), the cytotoxicity at 10 µM was determined as 28.1%.

Regarding `CC(Cn1cccn1)NC(=O)NCc1ccc(S(C)(=O)=O)cc1` (stereo unspecified), the cytotoxicity at 10 µM worked out at 3.64%.

As to `Cc1cc(N2CCC(c3nnc(CN(C)C)n3C3CC3)CC2)ccn1`, the cytotoxicity at 10 µM amounted to 7.57%.

As for `Cc1cccnc1NC(=O)C(C)Cn1nc(C(F)(F)F)cc1C` (stereo unspecified), the cytotoxicity at 10 µM worked out at 5.89%.

On to `COc1ccc(C(=O)C2CCCN(Cc3ccccc3O)C2)c(OC)c1` (stereo unspecified), for which the cytotoxicity at 10 µM came out at 5.45%.

Turning to `c1cc(CN2CCC3(CCOCC3COCC3CC3)CC2)co1` (stereo unspecified), the cytotoxicity at 10 µM was -2.69%.

On to `CC(=O)Oc1ccnc(C(F)(F)F)c1C(C)=O`, for which the cytotoxicity at 10 µM is -11.4%.

For the compound `CCc1noc(C)c1C(=O)NCc1ccccn1`, the cytotoxicity at 10 µM was -1%.

On to `CN(C)C1CC2(CCN(C(=O)NC3CC3)CC2)c2ccccc21` (stereo unspecified), for which the cytotoxicity at 10 µM was -112%.

As to `CCOC(=O)C1CN(C(=O)COC)Cc2ncn(CC)c21` (stereo unspecified), the cytotoxicity at 10 µM came out at 6.01%.

With `CCn1ccnc1CN1CCCN(C(=O)c2cccn2C)CC1`, the cytotoxicity at 10 µM was -8.93%.

On to `Cc1occc1C(=O)N1CCC2(CCN(C(=O)c3cccnc3)C2)CC1`, for which the cytotoxicity at 10 µM is -88.1%.

In the case of `CC(NC(=O)c1ccc(F)cc1F)c1cnn(C)c1` (stereo unspecified), the cytotoxicity at 10 µM was 3.68%.

`CCc1ccc(-c2noc(Cn3nc(C(N)=O)ccc3=O)n2)cc1`: the cytotoxicity at 10 µM was -4.22%.

Regarding `CC(C)C(NC(=O)c1ccccc1)C(=O)N1CCC2(CC1)OCCO2` (stereo unspecified), the cytotoxicity at 10 µM was 5.44%.

`CCOC1CCN(C(=O)c2cc(-c3ccc(Cl)cc3)on2)CC1`: the cytotoxicity at 10 µM is -5.08%.

In the case of `O=C1CC2(CCN(Cc3cccs3)C2)CN1c1cccc(F)c1` (stereo unspecified), the cytotoxicity at 10 µM is -148%.

For the compound `Cc1nonc1NC(=O)C1SCCc2ccccc21` (stereo unspecified), the cytotoxicity at 10 µM was -3%.

Turning to `Cn1cc(S(=O)(=O)NCc2ccsc2)cn1`, the cytotoxicity at 10 µM amounted to 0.978%.

On to `Cc1nn(C)cc1-c1cc(C(F)(F)F)nc(NC2CCN(C)CC2)n1`, for which the cytotoxicity at 10 µM stood at 11.7%.

In the case of `CCOc1ccc(N(C)Cc2nnc(C3CC3)o2)cc1`, the cytotoxicity at 10 µM was 8.17%.

Turning to `NC(=O)NCC(=O)N1CCC(c2cc(-c3ccccc3Cl)n[nH]2)CC1`, the cytotoxicity at 10 µM was -0.208%.

On to `Cc1cc(C2CCCN(C(=O)c3c(C)nn4cccnc34)C2)n[nH]1` (stereo unspecified), for which the cytotoxicity at 10 µM is -0.457%.

For `CCc1[nH]c2c(CNC(=O)C3CCS(=O)(=O)CC3)cc(C)cc2c1C`, the cytotoxicity at 10 µM is 1.87%.

As to `CC(C)(C)c1noc(-c2nc3c([nH]2)CCCNC3=O)n1`, the cytotoxicity at 10 µM is -3.83%.

On to `O=C(c1nc2c(s1)CCCN2C(=O)C1CC1)N1CCOCC1`, for which the cytotoxicity at 10 µM was found to be 4.96%.

Turning to `CS(=O)(=O)c1ccc(CC(=O)N2CCN3CCNC(=O)C3C2)cc1` (stereo unspecified), the cytotoxicity at 10 µM is -3.34%.

Consider `O=C(c1cccs1)N1CC[C@H]2C[C@@H](c3nnc(C4CC4)o3)O[C@@H]2C1`, for which the cytotoxicity at 10 µM is -109%.

Turning to `Cc1ccc(C2CSCCN2CC(=O)N2CCOCC2)cc1` (stereo unspecified), the cytotoxicity at 10 µM came out at 9.04%.

For the compound `Cc1nc(C(C)(C)C)sc1C(=O)NCCn1cccn1`, the cytotoxicity at 10 µM was -3.17%.

Consider `COC1CCN(S(=O)(=O)N2CCCC(c3cccc(C(=O)O)c3)C2)CC1` (stereo unspecified), for which the cytotoxicity at 10 µM came to 1.83%.

`CC1CCCCN1C(=O)COCc1nc(-c2ccncc2)no1` (stereo unspecified): the cytotoxicity at 10 µM amounted to 1.79%.

Turning to `CCN(Cc1cnn(C)c1)S(=O)(=O)c1ccc(NC(=O)C(C)(C)C)cc1`, the cytotoxicity at 10 µM worked out at 0.165%.

Consider `COCc1cc(N(C)Cc2cc(C(C)(C)C)n[nH]2)ncn1`, for which the cytotoxicity at 10 µM is -1.15%.

With `O=C(c1ccc2c(c1)OCO2)N1C[C@H](OCC2CC2)[C@H]2COC[C@H]21`, the cytotoxicity at 10 µM is -166%.

In the case of `Cn1cc(C2CCCN2C(=O)c2cnc(-c3ccco3)s2)cn1` (stereo unspecified), the cytotoxicity at 10 µM came to 3.88%.

`Cn1ccnc1CN1CCN(CC(O)c2ccc(F)c(F)c2)CC1` (stereo unspecified): the cytotoxicity at 10 µM is -12.9%.

For `Cc1ccsc1CN(Cc1nc2c(cnn2C)c(=O)[nH]1)C(C)C`, the cytotoxicity at 10 µM is -7.27%.

`C[C@@]1(O)CCN(Cc2cc[nH]n2)C[C@H]1Oc1cccc(F)c1`: the cytotoxicity at 10 µM was -6.86%.

In the case of `COC(=O)c1ncccc1N1CCCC1`, the cytotoxicity at 10 µM is -3.1%.

Take `OCCCN(CCc1cccc(F)c1)C1CC1`: the cytotoxicity at 10 µM is -8.9%.

Take `CCn1c(NCc2ccccc2)nc2c(C)nn(C)c2c1=O`: the cytotoxicity at 10 µM was determined as 10.6%.

As to `CCc1nc(C(=O)N2CC(C)CN(C)c3ccccc32)c[nH]1` (stereo unspecified), the cytotoxicity at 10 µM was -3.47%.

Turning to `CC(C)N1CC[C@@](C)(O)[C@H](n2ccc(=O)[nH]c2=O)C1`, the cytotoxicity at 10 µM amounted to 6.61%.

For `Cc1nc2c(c(C)c1CC(=O)NC(C)c1ccccc1)c(=O)[nH]n2C` (stereo unspecified), the cytotoxicity at 10 µM was -3.44%.

Regarding `CC(C)(CNC1CCCN(Cc2ccccn2)C1)CN1CCOCC1` (stereo unspecified), the cytotoxicity at 10 µM was determined as 5.91%.

Turning to `CN(C(=O)CN1CCCC1=O)C1CCCN(C2Cc3ccccc3C2)C1` (stereo unspecified), the cytotoxicity at 10 µM was found to be 0.024%.

On to `Cc1cc(CN(C)C(=O)NCC(C)N2CCc3ccccc32)no1` (stereo unspecified), for which the cytotoxicity at 10 µM is -5.43%.

`COCCC(=O)NCCCOC1CCCc2ccccc21` (stereo unspecified): the cytotoxicity at 10 µM was -6.87%.

Consider `O=C(NCCCN1CCc2ccccc2C1)c1ccccc1Br`, for which the cytotoxicity at 10 µM is -10.2%.

For the compound `CCN(Cc1cnn(CC)c1)C(=O)CN1C(=O)CCc2ccccc21`, the cytotoxicity at 10 µM is -2.17%.
